Results: ChEMBL document CHEMBL1138799, “4-benzyl- and 4-benzoyl-3-dimethylaminopyridin-2(1H)-ones, a new family of potent anti-HIV agents: optimization and in vitro evaluation against clinically important HIV mutant strains” (J Med Chem, 2004)

Key:
[1] = system: Human immunodeficiency virus 1; assay: Selectivity index of cytotoxic activity (CC50) to inhibitory activity (IC50) relative to LAI cell line; type: functional
Method in brief: (§1)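 MT4 human T-lymphoblastoid cells were grown in RPMI 1640 with 10% fetal calf serum and antibiotics at 37 °C and 5% CO2. A compound concentration series was combined with HIV-1 LAI at 200 CCID50/well and 30 000 cells/well. Mock-infected cultures with the same concentrations were run in parallel to measure cytotoxicity. After 5 days, cell viability was read by MTT colorimetry. EC50 is the concentration giving 50% infection versus the drug-free control.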

[2] = system: Human immunodeficiency virus 1; assay: Inhibitory activity against wild type HIV-1 LAI cell line; type: functional, organism-based; details: Human immunodeficiency virus 1, LAI; method in brief: as §1
[3] = system: Human immunodeficiency virus 1; assay: Inhibitory activity against HIV-1 mutant strain 103N; type: functional, organism-based
Method in brief: (§2)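 Mutant HIV-1 made by recombining mutant PR-RT sequence into a PR-RT-deleted HXB2 proviral clone. Serial compound concentrations plated, then virus (200 CCID50/well) and MT4 cells (30 000 cells/well; RPMI 1640, 10% FCS) added; 5 days at 37 °C, 5% CO2; viability read by MTT. EC50 = concentration giving 50% infection versus drug-free control; mock-infected cultures run in parallel for toxicity.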

[4] = system: Human immunodeficiency virus 1; assay: Inhibitory activity against HIV-1 mutant strain 181C; type: functional, organism-based; method in brief: as §2
[5] = system: Human immunodeficiency virus 1; assay: Inhibitory activity against HIV-1 mutant strain 188L; type: functional, organism-based; method in brief: as §2

| SMILES | Selectivity index [1] | IC50 [2] | IC50 [3] | IC50 [4] | IC50 [5] |
| --- | --- | --- | --- | --- | --- |
| CCc1c(C)nc(O)c(N(C)C)c1C(=O)c1cccc(N2CCCC2=O)c1 | 2510 | 40 nM |  |  |  |
| CCc1c(C)nc(O)c(N(C)C)c1C(=O)c1cccc(/C=C/c2nccs2)c1 | 3160 | 30 nM |  |  |  |
| CCc1c(C)nc(O)c(N(C)C)c1Cc1ccc(-c2ccccc2)cc1 | 3 | 3980 nM | 10000 nM | 10000 nM |  |
| CCOC(=O)/C(C#N)=C\c1cccc(C(=O)c2c(CC)c(C)nc(O)c2N(C)C)c1 | 631 | 150 nM |  |  |  |
| CCc1c(C)nc(O)c(N(C)C)c1C(=O)c1cccc(/C=C(\C#N)c2cccnc2)c1 | 200 | 60 nM |  |  |  |
| CCc1c(C)nc(O)c(N(C)C)c1C(=O)c1cccc(/C=C\C#N)c1 | 25100 | 4 nM | 3 nM | 10 nM | 40 nM |
| CCc1c(C)nc(O)c(N(C)C)c1C(=O)c1cccc(CC(C)C#N)c1 (stereo not drawn) | 12600 | 8 nM | 50 nM | 500 nM | 1990 nM |
| CCc1c(C)nc(O)c(N(C)C)c1Cc1ccnc2ccccc12 | 20 | 5010 nM | 79400 nM | 63000 nM |  |
| CCc1c(C)nc(O)c(N(C)C)c1C(=O)c1cc(Br)cs1 | 10000 | 3 nM | 100 nM | 630 nM | 10000 nM |
| CCc1c(C)nc(O)c(N(C)C)c1Cc1ccc(OC)c(C)c1 | 251 | 390 nM |  |  |  |
| CCc1c(C)nc(O)c(N(C)C)c1C(=O)c1cc(F)cc(C(F)(F)F)c1 | 31600 | 3 nM |  |  |  |
| CCc1c(C)nc(O)c(N(C)C)c1Cc1nccs1 | 1580 | 60 nM | 1990 nM | 500 nM |  |
| CCc1c(C)nc(O)c(N(C)C)c1C(=O)c1ccc(C)o1 | 10000 | 10 nM | 250 nM | 1580 nM | 50100 nM |
| CCc1c(C)nc(O)c(N(C)C)c1C(=O)c1cccc(/C=C/c2ccccc2)c1 | 398 | 250 nM |  |  |  |
| CCc1c(C)nc(O)c(N(C)C)c1Cc1cccc(C)c1C | 200 | 100 nM | 2510 nM | 2510 nM |  |
| CCc1c(C)nc(O)c(N(C)C)c1C(=O)c1cccc(N)c1 | 2510 | 10 nM | 500 nM | 10000 nM | 10000 nM |
| CCc1c(C)nc(O)c(N(C)C)c1C(=O)c1cccc(CNC(C)=O)c1 | 251 | 390 nM |  |  |  |
| CCc1c(C)nc(O)c(N(C)C)c1C(=O)c1cccc(/C=C\c2cnccn2)c1 | 501 | 190 nM |  |  |  |
| CCOc1cccc(Cc2c(CC)c(C)nc(O)c2N(C)C)c1 | 794 | 10 nM |  |  |  |
| CCc1c(C)nc(O)c(N(C)C)c1Cc1cccc(Cl)c1 | 20000 | 5 nM | 40 nM | 80 nM | 1580 nM |
| C/C=C/c1cccc(C(=O)c2c(CC)c(C)nc(O)c2N(C)C)c1 | 10000 | 5 nM | 150 nM | 390 nM | 390 nM |
| CCc1c(C)nc(O)c(N(C)C)c1C(=O)c1cccc(/C=C\c2ccncc2)c1 | 794 | 60 nM |  |  |  |
| CCc1c(C)nc(O)c(N(C)C)c1C(=O)c1cccc(C#Cc2ccccc2)c1 | 631 | 150 nM |  |  |  |

| SMILES | Selectivity index [1] | IC50 [2] | IC50 [3] | IC50 [4] | IC50 [5] |
| --- | --- | --- | --- | --- | --- |
| CCc1c(C)nc(O)c(N(C)C)c1C(=O)c1cccc([N+](=O)[O-])c1 | 39600 | 2 nM | 20 nM | 200 nM | 3160 nM |
| CCc1c(C)nc(O)c(N(C)C)c1C(=O)c1cccc(/C=C/c2ccco2)c1 | 5010 | 20 nM |  |  |  |
| CCc1c(C)nc(O)c(N(C)C)c1C(=O)c1cccc(/C=C(\C)C#N)c1 | 6310 | 1 nM |  |  | 630 nM |
| CCc1c(C)nc(O)c(N(C)C)c1C(=O)c1cccc(/C=C\c2ccccc2)c1 | 79 | 1250 nM |  |  |  |
| CCc1c(C)nc(O)c(N(C)C)c1C(=O)c1cccc(/C=C\c2nccs2)c1 | 501 | 150 nM |  |  |  |
| CCc1c(C)nc(O)c(N(C)C)c1C(=O)c1cccc(-n2cccc2)c1 | 631 | 70 nM |  |  |  |
| CCc1c(C)nc(O)c(N(C)C)c1C(=O)c1c(F)cccc1F | 2000 | 50 nM |  |  |  |
| CCc1c(C)nc(O)c(N(C)C)c1C(=O)c1cccc(CN)c1 | 251 | 390 nM |  |  |  |
| CCc1c(C)nc(O)c(N(C)C)c1Cc1ccc(C)c(C)c1 | 2510 | 40 nM | 1000 nM | 400 nM |  |
| CCc1c(C)nc(O)c(N(C)C)c1Cc1c(C)cc(C)cc1C | 1 | 10000 nM | 10000 nM | 10000 nM |  |
| CCc1c(C)nc(O)c(N(C)C)c1C(=O)c1cccc(C=C(C#N)C#N)c1 | 3980 | 10 nM |  |  |  |
| CCc1c(C)nc(O)c(N(C)C)c1C(=O)c1cccc(/C=C\c2ccco2)c1 | 794 | 60 nM |  |  |  |
| CCc1c(C)nc(O)c(N(C)C)c1C(=O)c1cccc(/C=C\Cc2ccccc2)c1 | 32 | 1580 nM |  |  |  |
| CCc1c(C)nc(O)c(N(C)C)c1Cc1ccc(Cl)cc1 | 50 | 190 nM |  | 6310 nM |  |
| CCc1c(C)nc(O)c(N(C)C)c1Cc1ccc(Br)cc1 | 63 | 1580 nM |  |  |  |
| CCc1c(C)nc(O)c(N(C)C)c1C(=O)c1cccc(/C=C/c2cccn2C)c1 | 158 | 310 nM |  |  |  |
| CCNC(=O)Nc1cccc(C(=O)c2c(CC)c(C)nc(O)c2N(C)C)c1 | 50 | 1990 nM |  |  |  |
| CCc1c(C)nc(O)c(N(C)C)c1C(=O)c1cccc(/C=C/c2ccsc2)c1 | 1000 | 100 nM |  |  |  |
| CCc1c(C)nc(O)c(N(C)C)c1Cc1ccc(C)cc1 | 316 | 310 nM | 12600 nM | 10000 nM |  |
| CCc1c(C)nc(O)c(N(C)C)c1C(=O)c1cccc(N(CC)CC)c1 | 50 | 1990 nM |  |  |  |
| CCc1c(C)nc(O)c(N(C)C)c1C(=O)c1cccc(/C=C\c2ccccn2)c1 | 63 | 1580 nM |  |  |  |
| CCc1c(C)nc(O)c(N(C)C)c1Cc1ccc(N(C)C)cc1 | 8 | 1250 nM | 10000 nM | 10000 nM |  |
| CCc1c(C)nc(O)c(N(C)C)c1C(=O)c1cccc(-c2nccs2)c1 | 40 | 250 nM |  |  |  |

| SMILES | Selectivity index [1] | IC50 [2] | IC50 [3] | IC50 [4] | IC50 [5] |
| --- | --- | --- | --- | --- | --- |
| CCc1c(C)nc(O)c(N(C)C)c1C(=O)c1cccc(C(C)O)c1 (stereo not drawn) | 2000 | 50 nM |  |  |  |
| CCc1c(C)nc(O)c(N(C)C)c1C(=O)c1cccc(-c2ccccc2)c1 | 251 | 390 nM |  |  |  |
| CCc1c(C)nc(O)c(N(C)C)c1C(=O)c1cccc(N(C)C)c1 | 251 | 390 nM |  |  |  |
| CCc1c(C)nc(O)c(N(C)C)c1C(=O)c1cccc(/C=C/c2ccncc2)c1 | 10000 | 10 nM |  |  |  |
| CCc1c(C)nc(O)c(N(C)C)c1C(=O)c1cccc(/C=C/c2cccs2)c1 | 1260 | 70 nM |  |  |  |
| CCc1c(C)nc(O)c(N(C)C)c1Cc1nccn1C | 1 | 100000 nM |  |  | 100000 nM |
| CCc1c(C)nc(O)c(N(C)C)c1C(=O)c1cccc(NC(C)=O)c1 | 794 | 120 nM |  |  |  |
| CCc1c(C)nc(O)c(N(C)C)c1C(=O)c1ccc(C#N)cc1 | 32 | 3160 nM |  |  |  |
| CCc1c(C)nc(O)c(N(C)C)c1C(=O)c1cccc(/C=C(\C#N)c2ccccc2)c1 | 16 | 1000 nM |  |  |  |
| CCc1c(C)nc(O)c(N(C)C)c1Cc1ccc(C)cc1C | 10 | 10000 nM | 100000 nM | 100000 nM |  |
| CCc1c(C)nc(O)c(N(C)C)c1C(=O)c1cccc(-c2ccco2)c1 | 158 | 60 nM |  |  |  |
| CCc1c(C)nc(O)c(N(C)C)c1C(=O)c1cccc(/C=C/c2ccoc2)c1 | 631 | 70 nM |  |  |  |
| CCc1c(C)nc(O)c(N(C)C)c1C(=O)c1cccc(COc2ccccc2)c1 | 2510 | 30 nM |  |  |  |
| CCc1c(C)nc(O)c(N(C)C)c1C(=O)c1cccc(/C=C/c2ccccn2)c1 | 1260 | 70 nM |  |  |  |
| CCc1c(C)nc(O)c(N(C)C)c1C(=O)c1cccc(C)c1 | 39800 | 2 nM |  |  | 1990 nM |
| CCc1c(C)nc(O)c(N(C)C)c1Cc1ccc(C(F)(F)F)cc1 | 6 | 1580 nM | 10000 nM | 10000 nM |  |
| CC/C=C/c1cccc(C(=O)c2c(CC)c(C)nc(O)c2N(C)C)c1 | 1260 | 50 nM |  |  |  |
| CCc1c(C)nc(O)c(N(C)C)c1C(=O)c1cccc(/C=C\c2cccnc2)c1 | 631 | 70 nM |  |  |  |
| CCc1c(C)nc(O)c(N(C)C)c1Cc1cc(C)ccc1C | 631 | 150 nM | 1990 nM |  |  |
| CCc1c(C)nc(O)c(N(C)C)c1C(=O)c1cccc(NS(C)(=O)=O)c1 | 100 | 1000 nM |  |  |  |
| CCc1c(C)nc(O)c(N(C)C)c1C(=O)c1cccc(/C=C(\C#N)c2cccs2)c1 | 126 | 190 nM |  |  |  |
